Molecules are shown by their SMILES. ≈ marks a conversion by molar mass, not a printed value.

Among the data in ChEMBL document CHEMBL1149080, “Synthesis and structure-activity relationships of 2-phenyl-1-[(pyridinyl- and piperidinylmethyl)amino]-3-(1H-1,2,4-triazol-1-yl)propan-2-ols as antifungal agents” (2009) are MIC80 values, retold here.

One assay relates to Candida albicans. Nature of the assay: Antifungal activity against Candida albicans CA98001. The format is functional. An outline of the steps: (§1)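 Growth inhibition of each strain in vitro, following an earlier method; endpoint is MIC80, the lowest concentration giving 80% growth inhibition, in ng mL-1. Values are means of triplicate determinations, with standard deviation given.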

Another assay has as its system Aspergillus fumigatus. Nature of the assay: Antifungal activity against Aspergillus fumigatus AF98003. It is filed as functional. In outline: as §1

A word on the MIC80: it is an inhibitory concentration at the 80% level, which refers to growth in some studies and to a panel of isolates in others. Lower therefore signals greater potency. On to `OC(CNCc1ccncc1)(Cn1cncn1)c1ccc(Cl)cc1Cl` (stereo unspecified), for which the MIC80 in the assay on Candida albicans is 0.036 µg/mL (≈ 0.0952 µM); in the assay with Aspergillus fumigatus it was greater than 30 µg/mL. The corresponding values for `CN(CC1CCN(C(=O)OC(C)(C)C)CC1)CC(O)(Cn1cncn1)c1ccc(F)cc1F` (stereo unspecified) are 0.153 µg/mL (≈ 0.329 µM) and greater than 30 µg/mL. For `OC(CNCc1cccnc1)(Cn1cncn1)c1ccc(F)cc1F` (stereo unspecified), the MIC80 in the assay on Candida albicans was 0.13 µg/mL (≈ 0.376 µM); in the assay with Aspergillus fumigatus, greater than 30 µg/mL.

For `OC(CNCC1CCNCC1)(Cn1cncn1)c1ccc(F)cc1F` (stereo unspecified), the MIC80 in the assay on Candida albicans is 1.41 µg/mL (≈ 4.01 µM); against Aspergillus fumigatus it was greater than 30 µg/mL.

As for `CC(C)(C)OC(=O)N1CCC(CNCC(O)(Cn2cncn2)c2ccc(F)cc2F)CC1` (stereo unspecified), the MIC80 in the assay with Candida albicans is 0.027 µg/mL (≈ 0.0598 µM); in the assay with Aspergillus fumigatus, greater than 30 µg/mL.

As to `OC(CNCC1CCNCC1)(Cn1cncn1)c1ccc(Cl)cc1Cl` (stereo unspecified), the MIC80 was 0.12 µg/mL (≈ 0.312 µM) against Candida albicans and greater than 30 µg/mL with Aspergillus fumigatus. The corresponding values for `OC(CNCc1ccccn1)(Cn1cncn1)c1ccc(Cl)cc1Cl` (stereo unspecified) are 0.023 µg/mL (≈ 0.0608 µM) and greater than 30 µg/mL. Consider `CC(C)(C)OC(=O)N1CCC(CNCC(O)(Cn2cncn2)c2ccc(Cl)cc2Cl)CC1` (stereo unspecified), for which the MIC80 in the assay with Candida albicans was 0.026 µg/mL (≈ 0.0537 µM); against Aspergillus fumigatus it was greater than 30 µg/mL. For `OC(CNCc1cccnc1)(Cn1cncn1)c1ccc(Cl)cc1Cl` (stereo unspecified) the same measures were 0.037 µg/mL (≈ 0.0978 µM) and greater than 30 µg/mL. Consider `CN(CC1CCN(C(=O)OC(C)(C)C)CC1)CC(O)(Cn1cncn1)c1ccc(Cl)cc1Cl` (stereo unspecified), for which the MIC80 against Candida albicans is 0.039 µg/mL (≈ 0.0782 µM); against Aspergillus fumigatus, greater than 30 µg/mL. `OC(CNCc1ccncc1)(Cn1cncn1)c1ccc(F)cc1F` (stereo unspecified): the MIC80 was 0.083 µg/mL (≈ 0.24 µM) in the assay on Candida albicans and greater than 30 µg/mL in the assay with Aspergillus fumigatus. As for `CCC(C)n1ncn(-c2ccc(N3CCN(c4ccc(OCC5COC(Cn6cncn6)(c6ccc(Cl)cc6Cl)O5)cc4)CC3)cc2)c1=O` (stereo unspecified) [ITRACONAZOLE], the MIC80 against Aspergillus fumigatus came to 0.42 µg/mL (≈ 0.595 µM). Take `OC(Cn1cncn1)(Cn1cncn1)c1ccc(F)cc1F` [FLUCONAZOLE]: the MIC80 with Candida albicans amounted to 0.19 µg/mL (≈ 0.62 µM). `OC(CNCc1ccccn1)(Cn1cncn1)c1ccc(F)cc1F` (stereo unspecified): the results for the MIC80 in the assay with Candida albicans and against Aspergillus fumigatus were 0.22 µg/mL (≈ 0.637 µM) and greater than 30 µg/mL, respectively.
